Only some compounds are listed: those with a hit (about 1.5% of all), similar ones and a draw of the others.
CSN inh = CSN deneddylation inhibition; Q92905; Purified CSN, SCF-Nedd8-OG deneddylation, fluorescence polarization; inhibition, % at 12.5 µM; 0.38% of 360,000 active; AID 651999;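 active = pattern-corrected inhibition above about 35%, with an unprinted fluorescence ratio check between 0.5 and 1.5, limit read from the data, passing the limit was not always enough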
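Material: human Csn5 produced in HEK293T cells; Input: enzyme 0.24 nM; Reagent: SCFSkp2-Nedd8OG substrate at 10 nM final; Dosing: 12.5 µM compound; Incubation: 90 min reaction at room temperature; Detection: fluorescence polarization of the substrate; Evaluation: % inhibition of substrate cleavage by Csn5; Control set: substrate-only high control, full reaction low control.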
HNF4A DNA FP = change in binding of human HNF4 alpha to DNA. HNF4a-FITC DNA binding, fluorescence polarization, 1 h. activity change, % at 10 µM. 0.3% of 360,000 active. AID 1224865; in the data active = activity change above about 30%, passing the limit was not always enough
aDG glyco up = increases alpha dystroglycan glycosylation | activation, % at 10 µM | Pro5-aDG cells, alpha-DG glycosylation AlphaScreen (IIH6); 0% Pro5, 100% B10-LARGE cell signal | 0.22% of 360,000 active;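 active = activation of at least 8% versus controls, or a plate z-score of at least 8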;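 also: Pro5 are CHO cells carrying HIG-tagged alpha-DG that lacks glycosylation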
Rev-erbA mod = modulates human Rev-erb alpha binding to DNA | P20393 | 0.79% of 370,000 active | Rev-erbα–FITC-DNA binding, fluorescence polarization, 90 min | activity, % at 10 µM;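 active = activity above about 14%, limit read from the data; passing the limit was not always enough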
Target sequence (P20393 whole entry, looked up): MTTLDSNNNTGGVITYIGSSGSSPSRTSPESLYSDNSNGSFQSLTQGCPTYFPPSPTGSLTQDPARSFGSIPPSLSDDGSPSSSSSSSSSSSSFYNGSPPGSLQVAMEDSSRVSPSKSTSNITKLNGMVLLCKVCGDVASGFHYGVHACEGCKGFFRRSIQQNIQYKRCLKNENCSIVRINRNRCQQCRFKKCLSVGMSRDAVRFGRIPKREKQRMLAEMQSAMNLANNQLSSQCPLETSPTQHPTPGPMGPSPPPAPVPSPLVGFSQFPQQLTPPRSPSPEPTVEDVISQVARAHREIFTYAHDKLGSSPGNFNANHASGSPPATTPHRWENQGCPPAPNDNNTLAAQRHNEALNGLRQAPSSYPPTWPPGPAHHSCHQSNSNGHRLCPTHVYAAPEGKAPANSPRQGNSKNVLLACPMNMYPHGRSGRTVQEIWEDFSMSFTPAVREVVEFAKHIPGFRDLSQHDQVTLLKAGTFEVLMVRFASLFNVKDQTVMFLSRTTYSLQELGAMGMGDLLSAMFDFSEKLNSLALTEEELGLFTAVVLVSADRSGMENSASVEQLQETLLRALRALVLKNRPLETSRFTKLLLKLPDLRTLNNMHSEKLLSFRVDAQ
CSN5 deneddyl = validation of inhibitors of human CSN-mediated cullin deneddylation | AID 720654 | inhibition, % at 16.6 µM | shares compounds with CSN inh | Csn5 deneddylation of SCF-Nedd8OG, fluorescence polarization, 90 min | 62% of 540 active; in the data active = inhibition above about 50%
MMP2 cntr CSN = MMP-2 (human) inhibition, counter-screen for CSN hits; inhibition, % at 16.6 µM; AID 720655; recombinant MMP-2, FRET substrate fluorescence, 60 min; 33% of 540 active; shares compounds with CSN inh;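 active = corrected plate-normalized z-score of 5 or more, or -5 or less, or inhibition of 15% or more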
Thrombin counter = counter-screen for CSN deneddylation inhibitors: bovine thrombin inhibition; AID 720656; inhibition, % at 16.6 µM; bovine thrombin cleavage of Ub4-pepOG, fluorescence polarization; shares compounds with CSN inh; 49% of 540 active;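 active = inhibition at or above a set limit, with a fluorescence interference ratio between 0.5 and a set maximum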
Numbers stand for hits; . = inactive; / = no result shown; + = active, no number.

SMILES | CSN inh | HNF4A DNA FP | aDG glyco up | Rev-erbA mod | CSN5 deneddyl | MMP2 cntr CSN | Thrombin counter
O=C(Nc1ccc(Cl)c(Cl)c1)C1CCCN1S(=O)(=O)c1cccc2cccnc12 (stereo not drawn) | / | / | / | . | / | / | /
COc1ccc(O)c(/C=N/NC(=O)c2c(C)nnn2-c2nonc2N)c1 | 88 | 41 | . | . | . | 33 | .
CCCOc1cccc(C2C(C(=O)c3ccco3)=C(O)C(=O)N2c2nnc(C)s2)c1 (stereo not drawn) | . | . | . | . | / | / | /
Cc1ccc2nc(/C(C#N)=C/c3ccc(O)c(O)c3)[nH]c2c1 | 59 | . | . | . | 50 | . | 62
CC[C@@H](CCCCCCCn1ccc2ccccc21)CCC(=O)N(c1ccccc1)c1ccccc1 | / | / | / | . | / | / | /
CC[n+]1c(/C=C2\Sc3ccccc3N2C)ccc2cccc(C)c21 | 70 | 156 | . | / | . | . | .
Cc1cc2oc3ccc(NCCCn4ccnc4)cc3c(=O)c2cc1C | 48 | 73 | . | . | 137 | 61 | 30
Cc1occc1C(=O)/C(C#N)=C/c1ccc(O)c(Br)c1 | 40 | . | . | . | . | . | 57
O=C1NN(c2ccccc2)C(=O)/C1=C/c1ccc(-c2ccc(C(=O)O)cc2)o1 | 35 | . | . | . | 60 | . | .
N=C(N)c1ccc(/C=C/c2ccc(C(=N)N)cc2O)cc1 | 46 | . | . | . | . | . | 32
O=[N+]([O-])c1ccc(O)c(N=Cc2sc3ccccc3c2O)c1 | 44 | . | . | . | 102 | . | 51
CC(CC(c1ccccc1)c1ccccc1)NC(C)(C)C (stereo not drawn) | / | / | / | . | / | / | /
CCOC(=O)c1sc2nc3c(SCCC(=O)O)cc(C(=O)c4cc(OC)ccc4O)cn3c(=O)c2c1C | 104 | . | . | . | 87 | . | .
O=C(O)c1cccc(-n2cccc2/C=C2/NC(=O)N(c3ccc(Cl)cc3)C2=O)c1 | . | . | . | . | / | / | /
O=C(Nc1ccc2oc(-c3ccccc3F)nc2c1)c1ccc([N+](=O)[O-])o1 | 40 | . | . | . | 103 | 16 | .
O=C(c1ccncc1)N1CCC(Oc2cccnc2)CC1 | / | / | / | . | / | / | /
CCN=C1SC(C(=O)Nc2cccc(Cl)c2)CC(=O)N1CC (stereo not drawn) | . | . | . | . | / | / | /
COc1cc(/C=C2/CC/C(=C/c3ccc(O)c(OC)c3)C2=O)ccc1O | 47 | 48 | . | . | 62 | . | 72
Cc1c(C#N)c(O)[nH]c(=O)c1N=Nc1ccc(Br)cc1C(=O)O | 56 | 86 | . | . | . | . | 53
CCOC(=O)Cn1cc(CN2CCS(=O)(=O)N(Cc3ccccc3)C(C(=O)OC)C2)nn1 (stereo not drawn) | / | / | / | . | / | / | /
CN1Cc2nnn(CC3CCCCC3)c2-c2ccccc2S1(=O)=O | / | / | / | . | / | / | /
Cc1ccc(C2CCC3(CCC(=O)N3CCO)CC2)cc1 (stereo not drawn) | / | / | / | . | / | / | /
CCOC(=O)Cn1cc(CN2CCS(=O)(=O)N(Cc3ccc(C)cc3)C(C(=O)OC)C2)nn1 (stereo not drawn) | / | / | / | . | / | / | /
COC(=O)c1sccc1NC(=O)c1ccc2c(c1)OCO2 | . | . | . | . | / | / | /
O=[N+]([O-])c1cc2oc3c(c2c(C=NCc2ccccc2)c1O)CCCC3 | 74 | . | . | . | 82 | . | 18
SMILES | CSN inh | HNF4A DNA FP | aDG glyco up | Rev-erbA mod | CSN5 deneddyl | MMP2 cntr CSN | Thrombin counter
COc1ccc(S(=O)(=O)N2CCN(C(=O)C3COc4ccccc4O3)CC2)cc1 (stereo not drawn) | 45 | . | . | . | / | . | 16
CCCCCCCCCCCCC/C=C/[C@@H](O)[C@@H](N)CO | 41 | . | . | . | . | . | .
O=C(CCl)Nc1nc(-c2ccco2)c(-c2ccco2)s1 | 43 | . | . | . | 79 | . | .
Cc1nnc(NC(=O)c2oc3ccccc3c2C)s1 | . | . | . | . | / | / | /
CCOc1ccc(N2C(=O)CNC2=S)cc1 | . | . | . | . | / | / | /
COc1cc(OC)c(OC)cc1/C=C1\CCC/C(=C\c2cc(OC)c(OC)cc2OC)C1=O | 37 | 54 | . | . | 66 | . | 43
COC(=O)CN1C(=S)N(c2ccc(OC)cc2)C(=O)/C1=C/c1ccc(N2CCOCC2)cc1 | 36 | 61 | . | . | 175 | . | .
CCOC(=O)/C(C#N)=C\c1ccc(CC)s1 | . | . | . | . | / | / | /
COc1cc(/C=C/C=C2/CC/C(=C/C=C/c3ccc(O)c(OC)c3)C2=O)ccc1O | 115 | . | . | . | . | -41 | 52
O=C(c1ccccc1)n1ccc2ccc(-c3ccc4ccn(Cc5ccccc5)c4c3)cc21 | / | / | / | . | / | / | /
COc1ccccc1-c1csc(-n2ncc(C#N)c2N)n1 | 68 | . | . | . | . | 72 | 17
CCOc1ccc(C=Nn2c(-c3ccc(F)cc3)n[nH]c2=S)cc1 | / | / | / | . | / | / | /
Oc1ccc(C2=Nn3c(nnc3-c3ccco3)SC2)cc1O | 38 | . | . | . | / | 31 | .
Cc1ccc(-c2cc(C(=O)N/N=C/c3ccc([N+](=O)[O-])o3)c3ccccc3n2)o1 | 39 | . | . | . | 107 | . | .
O=C(OCc1cn(Cc2ccc(Cl)cc2)nn1)N1CCOCC1 | / | / | / | . | / | / | /
COc1ccc(-c2csc(NC(=O)CSc3nc(C)nc4sc(C(=O)O)c(C)c34)n2)cc1 | 51 | . | . | . | . | . | .
Cc1cc(C)n(-c2nc3ccccc3nc2Nc2ccc3c(c2)OCO3)n1 | . | . | . | . | / | / | /
COc1cc(OC)c(-c2c3cc(O)c(=O)cc-3oc3cc(O)c(O)cc23)cc1OC | 81 | . | . | . | / | + | .
CN(C)c1ccc(NC(=O)COC(=O)c2ccc3c(c2)OCO3)cc1 | . | . | . | . | / | / | /
CN1CCc2c(sc3c2C(=O)NC(c2ccco2)N3)C1 (stereo not drawn) | . | . | . | . | / | / | /
Cc1ccccc1NC(=O)N(C)[C@H]1C[C@H]2c3[nH]c4c(-c5ccc6c(c5)OCO6)cccc4c3CCN2C[C@H]1[C@H](C)O | / | / | / | . | / | / | /
O=C(NCC(c1ccco1)N1CCCCC1)c1ccc(S(=O)(=O)Nc2ccccc2)cc1 (stereo not drawn) | . | . | . | . | / | / | /
CO[C@H]1C[C@@H](O[C@@H]2/C(C)=C/C[C@@H]3C[C@@H](C[C@]4(CC[C@H](C)[C@@H](C5CCCCC5)O4)O3)OC(=O)[C@@H]3C=C(C)/C(=N/O)[C@H]4OC/C(=C\C=C\[C@@H]2C)[C@]43O)O[C@@H](C)[C@H]1O | / | / | / | . | / | / | /
O=c1[nH]c(=S)[nH]c2c1C(c1ccc(Br)cc1)c1c([nH]c(=S)[nH]c1=O)O2 | 84 | . | . | . | 50 | 33 | 85
Cc1ccc(OC(=O)N(C)C[C@@H]2OCc3cn(nn3)CCCC(=O)N([C@H](C)CO)C[C@H]2C)cc1 | . | . | . | . | / | / | /
COC(=O)[C@]12C[C@H](CC(=O)NCCCCc3ccccc3)C(=O)N(Cc3ccco3)C1=C[C@H](C(C)(C)C)O[C@@H]2C | / | / | / | . | / | / | /

Source: PubChem BioAssay
